Values joined by “and” are separate entries in the source; they are usually repeats but may differ in a detail not shown here. Equal values may be shown once. Values belong to the compound of their own block, whether it stands above or below them.
Legend:
[1] = Relative lipophilicity of compound; type: physicochemical; conditions: reversed-phase TLC, acetone/water 2:1
How it was run: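 Reversed-phase TLC type lipophilicity: plates dried 105 °C 1 h, mobile phase acetone:water 2:1, 1 µL of 3 mg/mL CHCl3 solution spotted; five runs with varied positions, mean Rf converted as Rm = log[(1/Rf) - 1].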

Mus musculus [2] = assay: Audiogenic seizures after pretreatment with Aniracetam in DBA / 2 mice tonic phase at a dose range of 10-200 uM/kg; type: functional
How it was run: (§1)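 DBA/2 mice pretreated with aniracetam 50 nmol icv 60 min before auditory testing, with ip 2,3-benzodiazepine; audiogenic clonic and tonic phases scored; ED50 by Litchfield-Wilcoxon.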

Mus musculus [3] = species on record: Mus musculus; assay: Audiogenic seizures after concomitant treatment with Flumazenil (24.72 uM) in DBA / 2 mice clonic phase; type: functional
Mus musculus [4] = assay: Anticonvulsant activity against the maximal electroshock in Swiss mice after 45 minutes pretreatment at a dose range uM/kg; type: functional
How it was run: (§2)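 Swiss mice dosed ip in 50% DMSO/50% saline 45 min before ear-clip electroshock (50 mA, 20 ms pulses, 35 Hz, 400 ms). Protection = abolition of tonic hindlimb extension. Usually 4-5 doses with 8-10 mice each; ED50 (95% confidence limits) by Litchfield-Wilcoxon.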

Mus musculus [5] = assay: Anticonvulsant activity against clonic phase of the audiogenic seizures in DBA / 2 mice 30 min after ip administration at a dose range 10-100 uM/kg; type: functional; conditions: 0.5 h
How it was run: (§3)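 Groups of 10 DBA/2 mice of either sex; drug ip (0.1 mL/10 g) as fresh solution in 50% DMSO/50% saline, 30 min before auditory stimulation (12-16 kHz, 109 dB, 60 s or until tonic extension) under perspex dome after 60 s habituation. Latency and incidence of wild running, clonic and tonic phases scored; ED50 (95% confidence limits) by Litchfield-Wilcoxon.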

[6] = Motor toxicity in 50% of mice on locomotion assessed by Rotarod test following 30 min ip administration; type: organism-based; conditions: mouse, in vivo
How it was run: (§4)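 Male Swiss mice (20-26 g, 48-54 days), groups of 10, trained on rotarod (3 cm, 8 rpm); tested 30 min after ip dosing. Impairment = failure to stay on for 2 min; TD50 (95% confidence limits) by Litchfield-Wilcoxon.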

Mus musculus [7] = species on record: Mus musculus; assay: Audiogenic seizures after concomitant treatment with Flumazenil (8.24 uM) in DBA / 2 mice clonic phase; type: functional
Mus musculus [8] = assay: Anticonvulsant activity against the tonic seizures induced by icv injection of AMPA in DBA / 2 mice at a dose range of 10-200 uM/kg; type: functional; conditions: central
Mus musculus [9] = species on record: Mus musculus; assay: Pentylenetetrazole-induced seizures in Swiss mice after 45 min pretreatment at a dose range 10-150 uM / kg (95% confidence limits); type: functional
Mus musculus [10] = species on record: Mus musculus; assay: Audiogenic seizures after concomitant treatment with Flumazenil (8.24 uM) in DBA / 2 mice tonic phase; type: functional
Mus musculus [11] = species on record: Mus musculus; assay: Audiogenic seizures after concomitant treatment with Flumazenil (24.72 uM) in DBA / 2 mice tonic phase; type: functional
Mus musculus [12] = assay: Anticonvulsant activity against tonic phase of the audiogenic seizures in DBA / 2 mice 30 min after ip administration at a dose range 10-100 uM/kg; type: functional; conditions: 0.5 h; how it was run: as §3
Mus musculus [13] = assay: Anticonvulsant activity against the clonic seizures induced by icv injection of AMPA in DBA / 2 mice at a dose range of 10-200 uM / kg (95% confidence limits); type: functional; conditions: central
[14] = Therapeutic index it is the ratio between TD50 and ED50 (from the clonic phase of the audiogenic seizures); conditions: read-out: TI
How it was run: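 Therapeutic index computed as rotarod TD50 divided by ED50 for the clonic phase of audiogenic seizures in DBA/2 mice.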

Mus musculus [15] = assay: Audiogenic seizures after pretreatment with Aniracetam in DBA / 2 mice clonic phase at a dose range of 10-200 uM/kg; type: functional; how it was run: as §1
Mus musculus [16] = assay: Anticonvulsant activity against clonic phase of the audiogenic seizures in DBA / 2 mice 30 min after ip administration at a dose range 10-66 uM/kg; type: functional; conditions: 0.5 h; how it was run: as §3
Mus musculus [17] = assay: Anticonvulsant activity against tonic phase of the audiogenic seizures in DBA / 2 mice 30 min after ip administration at a dose range 10-66 uM/kg; type: functional; conditions: 0.5 h; how it was run: as §3
Mus musculus [18] = assay: Anticonvulsant activity against tonic phase of the audiogenic seizures in DBA / 2 mice 30 min after ip administration at a dose range 33-133 uM/kg; type: functional; conditions: 0.5 h; how it was run: as §3
Mus musculus [19] = assay: Anticonvulsant activity against clonic phase of the audiogenic seizures in DBA / 2 mice 30 min after ip administration at a dose range 33-133 uM/kg; type: functional; conditions: 0.5 h; how it was run: as §3
Mus musculus [20] = assay: Anticonvulsant activity against the maximal electroshock in Swiss mice after 45 minutes pretreatment at a dose range 33-200 uM/kg; type: functional; how it was run: as §2
Mus musculus [21] = assay: Anticonvulsant activity against tonic phase of the audiogenic seizures in DBA / 2 mice 30 min after ip administration at a dose range 33-200 uM/kg; type: functional; conditions: 0.5 h; how it was run: as §3
Mus musculus [22] = assay: Pentylenetetrazole-induced seizures in Swiss mice after 45 min pretreatment at a dose range 33-200 uM/kg; type: functional
Mus musculus [23] = assay: Anticonvulsant activity against clonic phase of the audiogenic seizures in DBA / 2 mice 30 min after ip administration at a dose range 33-200 uM/kg; type: functional; conditions: 0.5 h; how it was run: as §3
Mus musculus [24] = assay: Anticonvulsant activity against tonic phase of the audiogenic seizures in DBA / 2 mice 30 min after ip administration at a dose range 10-120 uM/kg; type: functional; conditions: 0.5 h; how it was run: as §3
[25] = Motor toxicity in 50% of mice on locomotion assessed by Rotarod test following 30 min ip administration (95% confidence limits); type: organism-based; conditions: mouse, in vivo; how it was run: as §4
Mus musculus [26] = assay: Anticonvulsant activity against the maximal electroshock in Swiss mice after 45 minutes pretreatment at a dose range 10-150 uM/kg; type: functional; how it was run: as §2
Mus musculus [27] = assay: Anticonvulsant activity against clonic phase of the audiogenic seizures in DBA / 2 mice 30 min after ip administration at a dose range 10-120 uM/kg; type: functional; conditions: 0.5 h; how it was run: as §3
Mus musculus [28] = assay: Anticonvulsant activity against clonic phase of the audiogenic seizures in DBA / 2 mice 30 min after ip administration at a dose range 33-66 uM/kg; type: functional; conditions: 0.5 h; how it was run: as §3
Mus musculus [29] = assay: Anticonvulsant activity against tonic phase of the audiogenic seizures in DBA / 2 mice 30 min after ip administration at a dose range 33-66 uM/kg; type: functional; conditions: 0.5 h; how it was run: as §3

SMILES: COc1cc2c(cc1OC)C(c1ccc(N)cc1)=NN(C)C(=O)C2
Rm [1]: -0.374
ED50 (Mus musculus [2]): 112 µmol/kg
ED50 (Mus musculus [3]): 45.9 µmol/kg
ED50 (Mus musculus [4]): 57.2 µmol/kg
ED50 (Mus musculus [5]): 50.2 µmol/kg and 16.3 mg/kg
TD50 at 0.5 h [6]: 159 µmol/kg
ED50 (Mus musculus [7]): 51.2 µmol/kg
ED50 (Mus musculus [8]): 62.4 µmol/kg
ED50 (Mus musculus [9]): 70.8 µmol/kg
ED50 (Mus musculus [10]): 38.5 µmol/kg
ED50 (Mus musculus [11]): 32.2 µmol/kg
ED50 (Mus musculus [12]): 43.7 µmol/kg and 14.2 mg/kg
ED50 (Mus musculus [13]): 72.1 µmol/kg
therapeutic index (TD50/ED50) [14]: 3.2
ED50 (Mus musculus [15]): 141 µmol/kg

SMILES: COc1cc2c(cc1OC)C(c1cccc(N)c1)=NN(C)C(=O)C2
Rm [1]: -0.327
ED50 (Mus musculus [16]): 36.8 µmol/kg and 11.9 mg/kg
ED50 (Mus musculus [17]): 30.6 µmol/kg and 9.94 mg/kg

SMILES: COc1ccc2c(c1)CC(=O)N(C)N=C2c1ccccc1
Rm [1]: 0.189
ED50 (Mus musculus [18]): 99.1 µmol/kg and 27.8 mg/kg
ED50 (Mus musculus [19]): 117 µmol/kg and 32.8 mg/kg

SMILES: COc1ccc2c(c1)CC(=O)NN=C2c1ccccc1
Rm [1]: -0.052
ED50 (Mus musculus [20]): 73.4 µmol/kg
ED50 (Mus musculus [21]): 64.8 µmol/kg and 17.2 mg/kg
TD50 at 0.5 h [6]: 197 µmol/kg
ED50 (Mus musculus [22]): 98.2 µmol/kg
ED50 (Mus musculus [23]): 75.5 µmol/kg and 20 mg/kg
therapeutic index (TD50/ED50) [14]: 2.6

SMILES: COc1cc2c(cc1OC)C(c1ccc(N(C(C)=O)C(C)=O)cc1)=NN(C(C)=O)C(=O)C2
Rm [1]: -0.673
ED50 (Mus musculus [5]): 56.8 µmol/kg and 24.8 mg/kg
ED50 (Mus musculus [12]): 43.9 µmol/kg and 19.2 mg/kg

SMILES: COc1cc2c(cc1OC)C(c1ccccc1)=NN(C(C)=O)C(=O)C2
Rm [1]: -0.052
ED50 (Mus musculus [5]): 101 µmol/kg and 33.3 mg/kg
TD50 at 0.5 h [6]: 181 µmol/kg
ED50 (Mus musculus [12]): 72.1 µmol/kg and 24.4 mg/kg
therapeutic index (TD50/ED50) [14]: 1.8

More lines, main results first:

Rm [1]: -0.096
SMILES: COc1cc2c(cc1OC)C(c1ccc([N+](=O)[O-])cc1)=NNC(=O)C2
ED50 (Mus musculus [24]): > 120 µmol/kg and > 44 mg/kg
TD50 at 0.5 h [25]: > 150 µmol/kg
ED50 (Mus musculus [26]): > 150 µmol/kg
ED50 (Mus musculus [9]): > 150 µmol/kg
ED50 (Mus musculus [27]): > 120 µmol/kg and > 44 mg/kg

Rm [1]: 0.25
SMILES: COc1cc2c(cc1OC)C(c1ccc(Cl)cc1)=NN(C)C(=O)C2
ED50 (Mus musculus [28]): 41.2 µmol/kg and 14.2 mg/kg
ED50 (Mus musculus [29]): 38.6 µmol/kg and 13.3 mg/kg

Rm [1]: 0.052
SMILES: COc1cc2c(cc1OC)C(c1cccc([N+](=O)[O-])c1)=NN(C)C(=O)C2
ED50 (Mus musculus [24]): > 120 µmol/kg and > 44 mg/kg
ED50 (Mus musculus [27]): > 120 µmol/kg and > 44 mg/kg

From ChEMBL document CHEMBL1129996, “1-Aryl-3,5-dihydro-4H-2,3-benzodiazepin-4-ones: novel AMPA receptor antagonists” (J Med Chem, 1997)
